Data reported in ChEMBL document CHEMBL3352265, “Potentially bioactive organotin(IV) compounds: synthesis, characterization, in vitro bioactivities and interaction with SS-DNA” (Eur J Med Chem, 2014).
In brackets after ≈: the same amount, converted by molar mass. Activity calls are given as the source filed them. The rule behind the calls is not given here.

Legend:
Leishmania major = experiment: Antileishmanial activity against Leishmania major kwh 23 after 72 hrs using neobar counting by microscopy; type: functional, organism-based; conditions: kwh 23, 72 h
Outline: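 Leishmania major promastigotes grown 7 days at 24 °C in medium 199 with 10% FBS. Samples as 10,000 ppm DMSO stocks, added to reach 200 ppm in the first row and serially diluted in 96-well plates, DMSO kept <5%. DMSO negative and amphotericin B positive controls. Incubated 72 h at 24 °C. Mortality counted in a counting chamber by light microscopy. Run 3 times. IC50 is the concentration giving 50% parasite reduction.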

Staphylococcus aureus [1] = experiment: Antibacterial activity against Staphylococcus aureus ATCC 6538 after 18 hrs by microdilution method; type: functional
Outline: (§1)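 Broth microdilution. Twofold dilutions in culture broth at […]. Each well inoculated with bacterial suspension (10^8 CFU/mL, about 10^5 CFU/well). Sterility control and growth control (broth plus DMSO) included. Incubated at 36 °C for 18 h, in triplicate. MIC taken as the lowest concentration inhibiting growth, given in micrograms per mL.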

Escherichia coli [2] = experiment: Induction of Escherichia coli pBR322 DNA damage assessed as open circular form at 1000 ug/ml after 60 mins by gel electrophoresis
Artemia salina = experiment: Cytotoxicity in brine shrimp assessed as mortality after 24 hrs; type: functional
Klebsiella aerogenes [3] = experiment: Antibacterial activity against Enterobacter aerogenes ATCC 13048 at 40 mg/mL after 24 hrs by disc diffusion method; type: functional
Outline: (§2)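 Disc diffusion. Strains grown in nutrient broth at 37 °C for 24 h. 1% culture (about 10^6 CFU/mL) mixed into nutrient agar at 45 °C and poured. 4 mm paper discs received compound at 40 mg/mL stock in DMSO; final concentrations tested were […]. DMSO served as negative control, roxithromycin and cefixime as positive controls. Triplicate plates incubated at 37 °C for 24 h. Complete-inhibition zone diameter (mm) recorded as the mean of 3.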

Bacillus spizizenii [4] = experiment: Antibacterial activity against Bacillus subtilis ATCC 6633 after 18 hrs by microdilution method; type: functional; outline: as §1
Klebsiella aerogenes [5] = experiment: Antibacterial activity against Enterobacter aerogenes ATCC 13048 after 18 hrs by microdilution method; type: functional, organism-based; outline: as §1
Aspergillus flavus [6] = experiment: Antifungal activity against Aspergillus flavus FCBP 0064 after 7 days by disc diffusion method; type: functional, organism-based
Outline: (§3)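 Disc diffusion on SDA. Fungi cultured at 28 °C for 24 h. 4 mm discs received compound at 40 mg/mL stock in DMSO. DMSO served as negative control, terbinafine as positive control. Plates incubated at 28 °C for 7 days. Growth diameter (mm) measured and inhibition calculated against the negative control. MIC taken as the lowest concentration with no growth.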

Aspergillus fumigatus [7] = experiment: Antifungal activity against Aspergillus fumigatus FCBP 66 after 7 days by disc diffusion method; type: functional, organism-based; outline: as §3
Escherichia coli [8] = experiment: Induction of Escherichia coli pBR322 DNA damage assessed as open circular form at 1 ug/ml after 60 mins by gel electrophoresis
Salmonella typhimurium [9] = experiment: Antibacterial activity against Salmonella typhimurium ATCC 14028 after 18 hrs by microdilution method; type: functional; conditions: Salmonella enterica subsp. enterica serovar Typhimurium; outline: as §1
[10] = system: Bordetella bronchiseptica; experiment: Antibacterial activity against Bordetella bronchiseptica ATCC 4617 after 18 hrs by microdilution method; type: functional; outline: as §1
Aspergillus flavus [11] = experiment: Antifungal activity against Aspergillus flavus FCBP 0064 at 40 mg/mL after 7 days by disc diffusion method; type: functional; outline: as §3
Aspergillus niger [12] = experiment: Antifungal activity against Aspergillus niger FCBP 0198 at 40 mg/mL after 7 days by disc diffusion method; type: functional; outline: as §3
Escherichia coli [13] = experiment: Antibacterial activity against Escherichia coli ATCC 15224 after 18 hrs by microdilution method; type: functional; outline: as §1
Mucor [14] = experiment: Antifungal activity against Mucor FCBP 0400 at 40 mg/mL after 7 days by disc diffusion method; type: functional; outline: as §3
Staphylococcus aureus [15] = experiment: Antibacterial activity against Staphylococcus aureus ATCC 6538 at 40 mg/mL after 24 hrs by disc diffusion method; type: functional; outline: as §2
Salmonella typhimurium [16] = experiment: Antibacterial activity against Salmonella typhimurium ATCC 14028 at 40 mg/mL after 24 hrs by disc diffusion method; type: functional; conditions: Salmonella enterica subsp. enterica serovar Typhimurium; outline: as §2
[17] = system: Agrobacterium tumefaciens; experiment: Antitumor activity against Agrobacterium tumefaciens -induced tumor at 10 ug/ml after 21 days by potato disc bioassay technique; type: functional
Outline: (§4)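 Potato disc assay with 48 h culture of A. tumefaciens At-10. Inoculum contained compound at […]. Red-skinned potatoes sterilized in 0.1% HgCl2; 8 mm × 4 mm discs placed ten per 1.5% agar plate, […] each. Incubated at 28 °C in the dark for 21 days, in triplicate. Discs stained with Lugol's and tumors counted. Percent inhibition calculated against the negative control.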

Bacillus spizizenii [18] = experiment: Antibacterial activity against Bacillus subtilis ATCC 6633 at 40 mg/mL after 24 hrs by disc diffusion method; type: functional; outline: as §2
[19] = system: Agrobacterium tumefaciens; experiment: Antitumor activity against Agrobacterium tumefaciens -induced tumor at 1000 ug/ml after 21 days by potato disc bioassay technique; type: functional; outline: as §4
Escherichia coli [20] = experiment: Induction of Escherichia coli pBR322 DNA damage assessed as open circular form at 10 ug/ml after 60 mins by gel electrophoresis
Aspergillus niger [21] = experiment: Antifungal activity against Aspergillus niger FCBP 0198 after 7 days by disc diffusion method; type: functional, organism-based; outline: as §3
Mucor [22] = experiment: Antifungal activity against Mucor FCBP 0400 at 40 mg/mL by disc diffusion method; type: functional, organism-based; outline: as §3
[23] = system: Bordetella bronchiseptica; experiment: Antibacterial activity against Bordetella bronchiseptica ATCC 4617 at 40 mg/mL after 24 hrs by disc diffusion method; type: functional; outline: as §2
Escherichia coli [24] = experiment: Antibacterial activity against Escherichia coli ATCC 15224 at 40 mg/mL after 24 hrs by disc diffusion method; type: functional; outline: as §2
Escherichia coli [25] = experiment: Induction of Escherichia coli pBR322 DNA damage assessed as open circular form at 100 ug/ml after 60 mins by gel electrophoresis
[26] = system: Agrobacterium tumefaciens; experiment: Antitumor activity against Agrobacterium tumefaciens -induced tumor at 100 ug/ml after 21 days by potato disc bioassay technique; type: functional; outline: as §4
Aspergillus fumigatus [27] = experiment: Antifungal activity against Aspergillus fumigatus FCBP 66 at 40 mg/mL after 7 days by disc diffusion method; type: functional; outline: as §3

Compound | Activity (Escherichia coli [2]) | LD50 (Artemia salina) | inhibition zone (IZ) (Klebsiella aerogenes [3]) | MIC (Aspergillus flavus [6]) | MIC (Aspergillus fumigatus [7]) | Activity (Escherichia coli [8]) | MIC (Salmonella typhimurium [9]) | inhibition zone (IZ) (Aspergillus flavus [11]) | inhibition zone (IZ) (Aspergillus niger [12]) | MIC (Escherichia coli [13]) | inhibition zone (IZ) (Mucor [14]) | inhibition zone (IZ) (Staphylococcus aureus [15]) | inhibition zone (IZ) (Salmonella typhimurium [16]) | Activity [17] | inhibition zone (IZ) (Bacillus spizizenii [18]) | Activity [19] | Activity (Escherichia coli [20]) | MIC (Aspergillus niger [21]) | MIC (Mucor [22]) | inhibition zone (IZ) [23] | also measured
C[C@@H]1[C@H](O)[C@@H](C)/C=C/C=C/C=C/C=C/C=C/C=C/C=C/[C@H](O[C@@H]2O[C@H](C)[C@@H](O)[C@H](N)[C@@H]2O)C[C@@H]2O[C@](O)(C[C@@H](O)C[C@@H](O)[C@H](O)CC[C@@H](O)C[C@@H](O)CC(=O)O[C@H]1C)C[C@H](O)[C@H]2C(=O)O [AMPHOTERICIN B] |  |  |  |  |  |  |  |  |  |  |  |  |  |  |  |  |  |  |  |  | IC50 (Leishmania major): 0.56 µg/mL (≈ 0.606 µM)
N-[(2-methoxyphenyl)]-4-oxo-4-[(triethylstannyl)oxy]butanamide | Active | 0.881 µg/mL | 22 mm | 0.78 µg/mL | 0.78 µg/mL | Active | 6.25 µg/mL | 46 mm | 48 mm | 6.25 µg/mL | 34 mm | 28 mm | 26 mm | 48.3% | 36 mm | 84.1% | Active | 0.78 µg/mL | 0.78 µg/mL | 38 mm | MIC (Staphylococcus aureus [1]): 50 µg/mL; MIC (Bacillus spizizenii [4]): 6.25 µg/mL; MIC (Klebsiella aerogenes [5]): 6.25 µg/mL; MIC [10]: 6.25 µg/mL; inhibition zone (IZ) (Escherichia coli [24]): 34 mm; Activity (Escherichia coli [25]): Active; Activity [26]: 70.3%
N-[(2-methoxyphenyl)]-4-oxo-4-[(tribenzylstannyl)oxy]butanamide | Active | 0.793 µg/mL | 13 mm | 200 µg/mL | 150 µg/mL | Active | 200 µg/mL | 12 mm | 15 mm | 50 µg/mL | 12 mm | 17 mm | 15 mm | 20.3% | 13 mm | 76.1% | Active | 150 µg/mL | 200 µg/mL | 13 mm | MIC (Staphylococcus aureus [1]): 100 µg/mL; MIC (Bacillus spizizenii [4]): 200 µg/mL; MIC (Klebsiella aerogenes [5]): 150 µg/mL; inhibition zone (IZ) (Aspergillus fumigatus [27]): 15 mm; MIC [10]: 100 µg/mL; inhibition zone (IZ) (Escherichia coli [24]): 16 mm; Activity (Escherichia coli [25]): Active; Activity [26]: 62%
N-[(2-methoxyphenyl)]-4-oxo-4-[(trimethylstannyl)oxy]butanamide | Active | 1.09 µg/mL | 20 mm | 50 µg/mL | 50 µg/mL | Active | 25 µg/mL | 28 mm | 28 mm | 25 µg/mL | 24 mm | 25 mm | 23 mm | 30.2% | 27 mm | 69.9% | Active | 12.5 µg/mL | 50 µg/mL | 26 mm | MIC (Staphylococcus aureus [1]): 50 µg/mL; MIC (Bacillus spizizenii [4]): 25 µg/mL; MIC (Klebsiella aerogenes [5]): 50 µg/mL; inhibition zone (IZ) (Aspergillus fumigatus [27]): 22 mm; MIC [10]: 12.5 µg/mL; inhibition zone (IZ) (Escherichia coli [24]): 26 mm; Activity (Escherichia coli [25]): Active; Activity [26]: 54.8%
N-[(2-methoxyphenyl)]-4-oxo-4-[(tricyclohexylstannyl)oxy]butanamide | inactive | 0.493 µg/mL | 0 mm | 150 µg/mL | 150 µg/mL | inactive | 200 µg/mL | 18 mm | 0 mm | 200 µg/mL | 18 mm | 0 mm | 8 mm | 36.5% | 0 mm | 80.9% | inactive | 200 µg/mL | 150 µg/mL | 0 mm | inhibition zone (IZ) (Aspergillus fumigatus [27]): 16 mm; inhibition zone (IZ) (Escherichia coli [24]): 9 mm; Activity (Escherichia coli [25]): inactive; Activity [26]: 57.4%
N-[(2-methoxyphenyl)]-4-oxo-4-[(tributylstannyl)oxy]butanamide | inactive | 0.433 µg/mL | 18 mm | 3.12 µg/mL | 3.12 µg/mL | inactive | 100 µg/mL | 32 mm | 40 mm | 150 µg/mL | 20 mm | 12 mm | 0 mm | 52.3% | 19 mm | 87.8% | inactive | 1.56 µg/mL | 3.12 µg/mL | 12 mm | MIC (Staphylococcus aureus [1]): 150 µg/mL; MIC (Bacillus spizizenii [4]): 50 µg/mL; MIC (Klebsiella aerogenes [5]): 100 µg/mL; inhibition zone (IZ) (Aspergillus fumigatus [27]): 32 mm; MIC [10]: 100 µg/mL; inhibition zone (IZ) (Escherichia coli [24]): 0 mm; Activity (Escherichia coli [25]): inactive; Activity [26]: 72.4%
Di-tert-butylstannanediyl bis[4-(2-methoxyphenylamino)-4-oxobutanoate] | Active | 3.11 µg/mL | 40 mm | 100 µg/mL | 100 µg/mL | Active | 6.25 µg/mL | 20 mm | 24 mm | 12.5 µg/mL | 14 mm | 17 mm | 26 mm | 53.4% | 40 mm | 92.4% | Active | 100 µg/mL | 100 µg/mL | 30 mm | MIC (Staphylococcus aureus [1]): 12.5 µg/mL; MIC (Bacillus spizizenii [4]): 12.5 µg/mL; MIC (Klebsiella aerogenes [5]): 6.25 µg/mL; inhibition zone (IZ) (Aspergillus fumigatus [27]): 18 mm; MIC [10]: 12.5 µg/mL; inhibition zone (IZ) (Escherichia coli [24]): 24 mm; Activity (Escherichia coli [25]): Active; Activity [26]: 71.5%
